For series [1], the target named is Amyloid-beta precursor protein (Homo sapiens) (UniProt P05067). Briefly: Inhibition of amyloid beta (1 to 42) (unknown origin) self aggregation at 25 uM after 24 hrs by ThT-based fluorometric method relative to control. A digest of the protocol: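 Aβ1-42 (25 µM final) incubated at 37 °C for 24 h ± compound in 50 mM phosphate buffer pH 7.4, with DMSO stocks diluted in buffer. Then 5 µM thioflavin T in 50 mM glycine-NaOH pH 8.5 was added and read at ex 446/em 490 nm. Run in triplicate. % inhibition = (1−IFi/IFc)×100 after background subtraction.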

The target of series [2] is T1, Acetylcholinesterase (Rattus norvegicus, UniProt P37136).
T1 sequence (P37136 whole entry): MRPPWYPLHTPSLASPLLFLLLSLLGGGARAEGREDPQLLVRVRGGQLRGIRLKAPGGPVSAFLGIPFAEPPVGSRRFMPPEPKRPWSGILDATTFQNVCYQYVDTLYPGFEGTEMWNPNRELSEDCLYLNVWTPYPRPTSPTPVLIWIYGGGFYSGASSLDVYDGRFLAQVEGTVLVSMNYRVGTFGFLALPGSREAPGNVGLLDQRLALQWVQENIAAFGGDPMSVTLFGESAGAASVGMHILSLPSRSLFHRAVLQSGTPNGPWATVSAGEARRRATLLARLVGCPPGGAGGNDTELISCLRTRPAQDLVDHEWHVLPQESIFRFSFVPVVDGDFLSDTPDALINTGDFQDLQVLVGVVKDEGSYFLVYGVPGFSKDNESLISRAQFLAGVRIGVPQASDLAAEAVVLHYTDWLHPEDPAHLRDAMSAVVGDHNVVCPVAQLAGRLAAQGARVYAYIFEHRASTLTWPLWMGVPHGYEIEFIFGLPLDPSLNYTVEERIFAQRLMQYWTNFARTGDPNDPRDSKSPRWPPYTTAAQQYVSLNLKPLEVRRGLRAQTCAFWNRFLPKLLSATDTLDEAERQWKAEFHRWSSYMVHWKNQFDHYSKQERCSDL
Briefly: Inhibition of rat cortex homogenate AChE using acetylthiocholine iodide as substrate after 15 mins in presence of BuChE inhibitor iso-OMPA by Ellman's method.

Another series is filed under the species Rattus norvegicus. As to the kind of experiment: Selectivity index, ratio of IC50 for rat serum BuChE to IC50 for rat cortex homogenate AChE. A digest of the protocol:
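Modified Ellman assay. AChE from 5% rat cortex homogenate, pre-incubated 5 min with iso-OMPA (4.0 mmol/L). BuChE from 25% rat serum. Enzyme incubated with compound (<1% DMSO) and acetyl- or butyrylthiocholine iodide (1 mmol/L) in phosphate buffer pH 7.4 for 15 min at 37 °C. DTNB added, read at 405 nm. IC50 from 3 independent experiments. Index = BuChE IC50/AChE IC50.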

Series [3] has as its target Acetylcholinesterase (Homo sapiens, UniProt P22303). Briefly: Inhibition of human erythrocyte AChE using acetylthiocholine iodide as substrate after 15 mins by Ellman's method. (In general: In Ellman's method for cholinesterases, released thiocholine reacts with DTNB.)
Series [4] in a line: Inhibition of rat serum BuChE using butyrylthiocholine iodide as substrate after 15 mins by Ellman's method. The format is ADME.
Series [5] addresses Acetylcholinesterase (Electrophorus electricus, UniProt O42275). Briefly: Inhibition of electric eel AChE using acetylthiocholine iodide as substrate after 15 mins by Ellman's method.
Series [6] in a line: Antioxidant activity assessed as trolox equivalents of AAPH radical scavenging activity at 1 to 10 uM preincubated for 15 mins followed by AAPH addition measured every 60 sec for 90 mins by ORAC-FL assay. The class given is functional. A digest of the protocol: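 ORAC-FL in 75 mM phosphate buffer pH 7.4. Compound at 1–10 µM with fluorescein (150 nM final), pre-incubated 15 min at 37 °C, then AAPH added (12 mM final). Fluorescence read every minute for 90 min, ex 485/em 535 nm. Curves normalised to the FL+AAPH blank. Trolox standard 1–8 µM. Duplicates, ≥3 independent assays. Results given as µM Trolox equivalent per µM compound.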

Series [7] in a line: Solubility of the compound in DMEM in presence of 10% FBS. The format is physicochemical.
Series [8] can be described thus: Cytotoxicity against human SH-SY5Y cells assessed as cell viability at 100 uM after 24 hrs by MTT assay relative to control. The class given is cell-based. The following applies: read-out: Activity. A digest of the protocol:
(§1)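 SH-SY5Y cells grown in DMEM with 10% FBS at 37 °C, 5% CO2, seeded 4 × 10^4 cells/well and incubated 24 h. Compounds given at 1, 10 and 100 µM (1% DMSO final) for 24 h. MTT (5 mg/ml) added for 4 h, cells lysed overnight in DMF/SDS, absorbance read at 590 nm against control. Three independent experiments.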

Series [9] can be described thus: Solubility of the compound in water. The class given is physicochemical. The following applies: buffer.
The next series concerns SH-SY5Y. Briefly: Cytotoxicity against human SH-SY5Y cells assessed as reduction in cell viability up to 10 uM after 24 hrs by MTT assay. The format is cell-based. In a few lines:
as §1
On the technique in general: Formazan colour is commonly taken as a measure of viable cells.

Series [10] relates to PC-12. As to the kind of experiment: Neuroprotective activity against H2O2 induced cell injury in rat PC12 cells assessed as increase in cell viability preincubated for 24 hrs followed by incubation with H2O2 for 2 hrs measured after 24 hrs by MTT assay. The class given is functional, cell-based. In a few lines:
(§2)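 PC12 cells in phenol-red-free DMEM with 10% FCS, plated at 10^5 cells/well. Cells preincubated 24 h with compound (1.0 or 10.0 µM; dissolved in 2% DMSO, diluted in PBS), then exposed to H2O2 100 µM for 2 h. Medium replaced; viability assessed 24 h later by MTT (4 h, 37 °C), lysis in DMF/SDS, A590.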

In series [11] the test system is PC-12. Briefly: Neuroprotective activity against H2O2-induced cell injury in rat PC12 cells assessed as cell viability at 10 uM preincubated for 24 hrs followed by incubation with H2O2 for 2 hrs measured after 24 hrs by MTT assay (reference value: 43.9%). The format is functional. The following applies: read-out: Activity. In a few lines: as §2
Series [12] concerns PC-12. Briefly: Neuroprotective activity against H2O2 induced cell injury in rat PC12 cells assessed as cell viability at 1 uM preincubated for 24 hrs followed by incubation with H2O2 for 2 hrs measured after 24 hrs by MTT assay (reference value: 43.9%). The class given is functional. The settings on record: read-out: Activity. A digest of the protocol:
as §2

Series [13] is described as follows: Metal chelating activity assessed as inhibition of Cu2+ induced amyloid beta (1 to 42) aggregation at 25 uM after 24 hrs by ThT-based fluorometric method relative to control. A digest of the protocol:
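Aβ1-42 (25 µM) with Cu2+ (25 µM, one equivalent) in 20 mM HEPES pH 6.6 with NaCl, incubated 24 h at 37 °C ± compound (25 µM). Then 5 µM thioflavin T in glycine-NaOH pH 8.5 was added and read at ex 446/em 490 nm. Triplicate. % inhibition relative to no-compound control.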

Series [14] can be described thus: Metal chelating activity assessed as disaggregation of Cu2+ induced amyloid beta (1 to 42) fibrils at 25 uM treated for 24 hrs post Cu2+ treatment for 24 hrs by ThT-based fluorometric method relative to control. In a few lines: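 Fibrils preformed from Aβ1-42 (25 µM) plus Cu2+ (25 µM) in 20 mM HEPES pH 6.6, 150 mM NaCl, 24 h at 37 °C. Compound (25 µM) then added for another 24 h at 37 °C. Thioflavin T (5 µM, glycine-NaOH pH 8.5) fluorescence read at ex 446/em 490 nm. Triplicate.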

pIC50: −log10 of the molar value. Some results are limits rather than exact numbers.

Sequence of Acetylcholinesterase (Electrophorus electricus, UniProt O42275) (O42275 whole entry): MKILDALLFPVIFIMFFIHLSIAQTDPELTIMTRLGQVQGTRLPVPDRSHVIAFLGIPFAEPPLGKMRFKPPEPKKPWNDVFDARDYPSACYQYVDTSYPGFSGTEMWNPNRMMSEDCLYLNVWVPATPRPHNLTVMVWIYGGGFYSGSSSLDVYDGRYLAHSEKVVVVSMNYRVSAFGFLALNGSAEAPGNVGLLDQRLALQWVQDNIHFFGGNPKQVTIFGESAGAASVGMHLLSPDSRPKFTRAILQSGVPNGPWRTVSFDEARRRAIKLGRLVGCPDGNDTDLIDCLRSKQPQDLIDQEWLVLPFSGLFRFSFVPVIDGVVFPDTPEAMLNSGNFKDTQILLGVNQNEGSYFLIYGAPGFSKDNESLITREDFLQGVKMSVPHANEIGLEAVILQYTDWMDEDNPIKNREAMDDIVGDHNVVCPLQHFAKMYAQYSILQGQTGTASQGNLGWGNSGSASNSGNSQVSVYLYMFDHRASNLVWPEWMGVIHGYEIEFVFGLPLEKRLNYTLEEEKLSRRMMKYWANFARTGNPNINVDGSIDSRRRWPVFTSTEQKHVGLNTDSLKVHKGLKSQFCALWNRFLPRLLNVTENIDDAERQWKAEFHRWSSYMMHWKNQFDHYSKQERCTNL
Sequence of Amyloid-beta precursor protein (Homo sapiens) (P05067 whole entry): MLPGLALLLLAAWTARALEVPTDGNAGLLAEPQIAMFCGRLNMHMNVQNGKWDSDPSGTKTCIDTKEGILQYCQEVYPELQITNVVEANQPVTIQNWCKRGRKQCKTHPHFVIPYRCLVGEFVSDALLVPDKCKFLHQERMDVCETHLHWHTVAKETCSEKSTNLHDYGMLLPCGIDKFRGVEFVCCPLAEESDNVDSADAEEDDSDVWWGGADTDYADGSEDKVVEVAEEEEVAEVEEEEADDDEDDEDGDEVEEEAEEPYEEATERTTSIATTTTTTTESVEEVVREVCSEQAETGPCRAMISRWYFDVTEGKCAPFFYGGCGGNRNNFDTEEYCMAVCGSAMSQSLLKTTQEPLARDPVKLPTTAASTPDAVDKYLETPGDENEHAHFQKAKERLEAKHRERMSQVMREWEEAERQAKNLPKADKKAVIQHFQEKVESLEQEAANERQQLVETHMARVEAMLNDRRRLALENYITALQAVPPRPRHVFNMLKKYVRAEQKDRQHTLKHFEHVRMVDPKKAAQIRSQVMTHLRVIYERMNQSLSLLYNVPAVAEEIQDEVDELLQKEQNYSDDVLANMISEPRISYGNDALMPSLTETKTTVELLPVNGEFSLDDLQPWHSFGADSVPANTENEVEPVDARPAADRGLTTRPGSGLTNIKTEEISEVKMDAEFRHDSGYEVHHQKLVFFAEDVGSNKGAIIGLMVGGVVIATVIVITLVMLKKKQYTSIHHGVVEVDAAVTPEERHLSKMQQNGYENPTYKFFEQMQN
Sequence of Acetylcholinesterase (Homo sapiens, UniProt P22303) (P22303 whole entry): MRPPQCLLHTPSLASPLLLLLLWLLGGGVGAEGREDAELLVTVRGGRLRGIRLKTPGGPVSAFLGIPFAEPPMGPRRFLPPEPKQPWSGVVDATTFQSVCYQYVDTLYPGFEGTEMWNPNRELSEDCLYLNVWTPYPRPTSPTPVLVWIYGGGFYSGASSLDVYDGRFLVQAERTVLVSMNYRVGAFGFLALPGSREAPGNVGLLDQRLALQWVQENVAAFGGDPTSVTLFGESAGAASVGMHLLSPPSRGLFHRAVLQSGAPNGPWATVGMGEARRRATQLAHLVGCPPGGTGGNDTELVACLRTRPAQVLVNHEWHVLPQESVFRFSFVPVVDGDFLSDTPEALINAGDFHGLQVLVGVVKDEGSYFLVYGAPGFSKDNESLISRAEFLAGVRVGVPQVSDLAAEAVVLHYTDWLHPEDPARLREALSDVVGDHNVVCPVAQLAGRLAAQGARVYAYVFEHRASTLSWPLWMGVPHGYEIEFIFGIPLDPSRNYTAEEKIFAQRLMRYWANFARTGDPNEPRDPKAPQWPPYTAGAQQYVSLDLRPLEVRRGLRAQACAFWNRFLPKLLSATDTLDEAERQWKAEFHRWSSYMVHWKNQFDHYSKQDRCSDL

As usually defined, the inhibition is the share of the control response that was lost under treatment. The pIC50 is the IC50 on a negative log10 scale, so that one unit is a factor of ten. In [1], `CCN(CCCCCCNC(=O)COc1ccc(-c2cc(=O)c3c(OC)c(OC)c(OC)cc3o2)cc1)Cc1ccccc1OC` returned an inhibition of 35.5%. Further, the pIC50 at Acetylcholinesterase [2] is 6.46; against Acetylcholinesterase [3] it was 5.90; in [4], 5.62; against Acetylcholinesterase [5], 4.75. For the same molecule, the Ratio IC50 in the series listed under Rattus norvegicus worked out at 6.8. Besides, the Activity in series [6] worked out at 0.34 equiv.

For the molecule `CCN(CCCCNC(=O)COc1ccc(-c2cc(=O)c3c(OC)c(OC)c(OC)cc3o2)cc1)Cc1ccccc1OC`, the inhibition in [1] came to 44.7%. Moreover, the solubility entry in series [7] and in series [9] was “Insoluble” throughout. The pIC50 was 7.13 at Acetylcholinesterase [2], 7.20 against Acetylcholinesterase [3], under 3.30 in series [4] and 5.01 on Acetylcholinesterase [5]. Further, in series [8], the viability at 24 h, 100 µM turned out to be 79.4%. Further, the Ratio IC50 in the series listed under Rattus norvegicus is over 6760. The Activity result was “Non-Toxic” in the series with SH-SY5Y, “Dose-dependent effect” with PC-12 [10] and 0.38 equiv in series [6]. The viability at 10 µM in the series with PC-12 [11] was 63.3%. For the same molecule, in the series on PC-12 [12], the viability at 1 µM stood at 60.1%.

`COc1ccccc1CN(C)CCNC(=O)COc1ccc(-c2cc(=O)c3c(O)c(OC)c(OC)cc3o2)cc1`: the inhibition was 49.3% in series [13] and 54.7% in series [1]. Further, the pIC50 at Acetylcholinesterase [2] is 5.71; in series [4], 3.98; against Acetylcholinesterase [5], 4.85. For the same molecule, the Ratio IC50 in the series listed under Rattus norvegicus stood at 53.3. Moreover, the results for the Activity in series [14] and in series [6] were 57% and 1.18 equiv, respectively.

In the case of `COc1ccccc1CN(C)CCCCCCNC(=O)COc1ccc(-c2cc(=O)c3c(O)c(OC)c(OC)cc3o2)cc1`, the inhibition in [13] stood at 41.5%; in series [1], 53.3%. In addition, the negative logarithm of the IC50 (pIC50) on Acetylcholinesterase [2] was 5.18; in series [4], under 3.30; against Acetylcholinesterase [5] it was 4.91. The Ratio IC50 in the series filed under Rattus norvegicus was over 75.4. Moreover, the Activity in series [14] was determined as 61.2%; in [6], 1.01 equiv.

For the molecule `CCN(CCCCCCNC(=O)COc1ccc(-c2cc(=O)c3c(O)c(OC)c(OC)cc3o2)cc1)Cc1ccccc1OC`, the inhibition was 42.7% in [13] and 56.7% in series [1]. The pIC50 on Acetylcholinesterase [2] is 6.43; against Acetylcholinesterase [3], 5.86; in series [4] it was under 3.30; against Acetylcholinesterase [5] it was 4.93. Moreover, in the series filed under Rattus norvegicus, the Ratio IC50 was over 1350. Further, the Activity in series [14] amounted to 65%; in series [6] it was 0.99 equiv.
